Source: ChEMBL document CHEMBL1155297, “Synthesis, antimicrobial and antioxidant activities of substituted pyrazoles, isoxazoles, pyrimidine and thioxopyrimidine derivatives” (2009)

Assays:
Format in all cases: functional
Staphylococcus aureus [1] = assay: Antibacterial activity against Staphylococcus aureus NCIM 5021 at 200 ug/disk after 24 hrs by agar disk diffusion method; details: NCIM 5021, 24 h, read-out: IZ
Outline: (§1)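 Agar disc diffusion on nutrient agar plates pre-inoculated with each bacterium. Sterile 6 mm filter-paper discs were moistened with compound in DMSO at the stated per-disc amount. Plates were incubated at 37 °C, and the growth-inhibition zone diameter was read after 24 h. Each determination was run in triplicate, and the mean of three independent readings is reported.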

Bacillus subtilis [2] = assay: Antibacterial activity against Bacillus subtilis NCIM 2063 at 200 ug/disk after 24 hrs by agar disk diffusion method; details: NCIM 2063, 24 h, read-out: IZ; outline: as §1
Staphylococcus aureus [3] = assay: Antibacterial activity against Staphylococcus aureus NCIM 5021 at 100 ug/disk after 24 hrs by agar disk diffusion method; details: NCIM 5021, 24 h, read-out: IZ; outline: as §1
[4] = tested on: Radical scavenging activity; assay: Antioxidant activity assessed as DPPH free radical scavenging activity at 100 uM after 20 mins
Outline: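 DPPH scavenging: compound solutions were added to DPPH in dioxane/ethanol and kept at ambient temperature for 20 min. Absorbance was read at 517 nm. The test–control difference was expressed as percent DPPH radical scavenging.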

Curvularia lunata [5] = assay: Antifungal activity against Curvularia lunata NCIM 716 at 200 ug/disk after 48 hrs by agar disk diffusion method; details: NCIM 716, 48 h, read-out: IZ
Outline: (§2)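 Fungal disc diffusion on nutrient agar plates pre-inoculated with each fungus. 6 mm sterile paper discs carried the compound in DMSO at the stated amount per disc. Plates were held at 37 °C, and inhibition-zone diameter was measured after 48 h. Values are the mean of three independent triplicate readings.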

Fusarium solani [6] = assay: Antifungal activity against Fusarium solani NCIM 1330 at 200 ug/disk after 48 hrs by agar disk diffusion method; details: NCIM 1330, 48 h, read-out: IZ; outline: as §2
Bacillus subtilis [7] = assay: Antibacterial activity against Bacillus subtilis NCIM 2063 at 100 ug/disk after 24 hrs by agar disk diffusion method; details: NCIM 2063, 24 h, read-out: IZ; outline: as §1
Klebsiella pneumoniae [8] = assay: Antibacterial activity against Klebsiella pneumoniae NCIM 2957 at 200 ug/disk after 24 hrs by agar disk diffusion method; details: NCIM 2957, 24 h, read-out: IZ; outline: as §1
Klebsiella pneumoniae [9] = assay: Antibacterial activity against Klebsiella pneumoniae NCIM 2957 at 100 ug/disk after 24 hrs by agar disk diffusion method; details: NCIM 2957, 24 h, read-out: IZ; outline: as §1
Fusarium solani [10] = assay: Antifungal activity against Fusarium solani NCIM 1330 at 100 ug/disk after 48 hrs by agar disk diffusion method; details: NCIM 1330, 48 h, read-out: IZ; outline: as §2
Proteus vulgaris [11] = assay: Antibacterial activity against Proteus vulgaris NCIM 2027 at 200 ug/disk after 24 hrs by agar disk diffusion method; details: NCIM 2027, 24 h, read-out: IZ; outline: as §1
Curvularia lunata [12] = assay: Antifungal activity against Curvularia lunata NCIM 716 at 100 ug/disk after 48 hrs by agar disk diffusion method; details: NCIM 716, 48 h, read-out: IZ; outline: as §2
[13] = Antioxidant activity assessed as nitric oxide production at 100 uM after 120 mins by Griess reagent method
Outline: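 Nitric oxide assay with Griess read-out. At intervals, 0.5 ml of incubation solution was mixed with 0.5 ml Griess reagent (1% sulfanilamide, 0.1% N-naphthylethylenediamine dihydrochloride, 2% o-phosphoric acid in water). The control received an equal amount of solvent and was handled identically.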

Aspergillus niger [14] = assay: Antifungal activity against Aspergillus niger NCIM 596 at 100 ug/disk after 48 hrs by agar disk diffusion method; details: NCIM 596, 48 h, read-out: IZ; outline: as §2
Aspergillus niger [15] = assay: Antifungal activity against Aspergillus niger NCIM 596 at 200 ug/disk after 48 hrs by agar disk diffusion method; details: NCIM 596, 48 h, read-out: IZ; outline: as §2
Proteus vulgaris [16] = assay: Antibacterial activity against Proteus vulgaris NCIM 2027 at 100 ug/disk after 24 hrs by agar disk diffusion method; details: NCIM 2027, 24 h, read-out: IZ; outline: as §1

SMILES | zone of inhibition at 200 µg/disc (Staphylococcus aureus [1]) [mm] | zone of inhibition at 200 µg/disc (Bacillus subtilis [2]) [mm] | zone of inhibition at 100 µg/disc (Staphylococcus aureus [3]) [mm] | inhibition [4] [%] | zone of inhibition at 200 µg/disc (Curvularia lunata [5]) [mm] | zone of inhibition at 200 µg/disc (Fusarium solani [6]) [mm] | zone of inhibition at 100 µg/disc (Bacillus subtilis [7]) [mm] | zone of inhibition at 200 µg/disc (Klebsiella pneumoniae [8]) [mm] | zone of inhibition at 100 µg/disc (Klebsiella pneumoniae [9]) [mm] | zone of inhibition at 100 µg/disc (Fusarium solani [10]) [mm] | zone of inhibition at 200 µg/disc (Proteus vulgaris [11]) [mm] | zone of inhibition at 100 µg/disc (Curvularia lunata [12]) [mm] | inhibition [13] [%] | zone of inhibition at 100 µg/disc (Aspergillus niger [14]) [mm] | zone of inhibition at 200 µg/disc (Aspergillus niger [15]) [mm] | zone of inhibition at 100 µg/disc (Proteus vulgaris [16]) [mm]
Cc1ccc(C(=O)CC(C(=O)c2ccc(C)cc2)C2C(N)=NN=C2N)cc1 (stereo unspecified) | 28 | 29 | 25 | 66.5 | 33 | 35 | 27 | 27 | 25 | 32 | 26 | 31 | 68.2 | 30 | 31 | 24
NC1=NC(=S)N=C(N)C1C(CC(=O)c1ccccc1)C(=O)c1ccccc1 (stereo unspecified) | 24 | 24 | 22 | 37.8 | 22 | 20 | 23 | 21 | 19 | 16 | 19 | 19 | 35.7 | 14 | 19 | 17
Cc1ccc(S(=O)(=O)CC(C2C(N)=NC(=S)N=C2N)S(=O)(=O)c2ccc(C)cc2)cc1 (stereo unspecified) | 24 | 22 | 21 | 38.7 | 23 | 21 | 20 | 21 | 19 | 19 | 20 | 21 | 39.9 | 17 | 20 | 20
NC1=NC(=S)N=C(N)C1C(CC(=O)c1ccc(Cl)cc1)C(=O)c1ccc(Cl)cc1 (stereo unspecified) | 26 | 25 | 25 | 41.6 | 21 | 22 | 23 | 22 | 19 | 19 | 22 | 17 | 43.4 | 15 | 20 | 20
NC1=NC(=O)N=C(N)C1C(CS(=O)(=O)c1ccccc1)S(=O)(=O)c1ccccc1 (stereo unspecified) | 20 | 19 | 18 | 28.8 | 21 | 19 | 16 | 18 | 16 | 14 | 16 | 18 | 29.7 | 15 | 18 | 14
Cc1ccc(S(=O)(=O)CC(C2C(N)=NC(=O)N=C2N)S(=O)(=O)c2ccc(C)cc2)cc1 (stereo unspecified) | 23 | 24 | 21 | 28.1 | 18 | 16 | 22 | 19 | 17 | 13 | 18 | 16 | 27.9 | 11 | 15 | 16
